Measurements taken from ChEMBL document CHEMBL1149670, “Fluorine-containing aryloxyethyl thiocyanate derivatives are potent inhibitors of Trypanosoma cruzi and Toxoplasma gondii proliferation” (Bioorg Med Chem Lett, 2007).
Converted amounts (≈) assume the structure as drawn.

How the values were obtained:
[1] = system: Toxoplasma gondii; assay: Antiparasitic activity against Toxoplasma gondii tachyzoites m2m3 infected HFF cells; assay type: functional, organism-based
In short: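 YFP-expressing m2m3 tachyzoites, filtered and needle-passed, were inoculated at 10⁴/ml onto confluent HFF monolayers. Medium was DMEM with 10% fetal bovine serum, 2 mM glutamine and 1 mM pyruvate, with drugs serially diluted in it. Plates were held at 37 °C and read daily for fluorescence from the bottom (ex 510, em 540 nm). IC50 came from fitting I = Imax·C/(IC50 + C), with Imax = 100%.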

[2] = system: Trypanosoma cruzi; assay: Antiparasitic activity against Trypanosoma cruzi Y amastigotes infected gamma irradiated L6E9 myoblast; assay type: functional, organism-based; settings: L6E9, light or radiation study
In short: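 Gamma-irradiated L6E9 myoblasts were kept in DMEM with 20% FCS for 24 h at 37 °C and 5% CO₂. They were then infected with Y-strain trypomastigotes or amastigotes (4.17 × 10⁶/well) for 2 h at 37 °C and 7% CO₂, then washed. [5,6-³H]uracil and aqueous drug solutions were added for 72 h. TCA-precipitable counts were taken on day 3, and percent inhibition was calculated from cpm differences versus control.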

[3] = system: Trypanosoma cruzi; assay: Antiparasitic activity against Trypanosoma cruzi Y infected gamma irradiated L6E9 myoblast; settings: L6E9, light or radiation study

Compound	IC50 [1]	IC50 [2]	IC50 [3]
O=C1C(O)=C([C@H]2CC[C@H](c3ccc(Cl)cc3)CC2)C(=O)c2ccccc21 [ATOVAQUONE]	0.29 µM		
Fc1cccc(Oc2ccc(OCCOC3CCCCO3)cc2)c1 (stereo unspecified)	3.99 µM	19 µM	> 20 mg/L
Fc1ccc(Oc2ccc(OCCOC3CCCCO3)cc2)cc1 (stereo unspecified)	6.16 µM	14.4 µM	> 20 mg/L
N#CSCCOc1ccc(Oc2ccccc2)cc1	2.8 µM	12 µM	2.6 mg/L (≈ 9.58 µM)
N#CSCCOc1ccc(Oc2ccc(F)cc2)cc1	3.85 µM	3.7 µM	1.95 mg/L (≈ 6.74 µM)
N#CSCCOc1ccc(Oc2cccc(F)c2)cc1	15.8 µM	4.3 µM	1.74 mg/L (≈ 6.01 µM)
